The text below walks through data of ChEMBL document CHEMBL1143775, “Convenient one pot synthesis of some novel derivatives of thiazolo[2,3-b]dihydropyrimidinone possessing 4-methylthiophenyl moiety and evaluation of their antibacterial and antifungal activities” (2007).

Common to all, as to type: functional
Experiment [1] concerns Candida albicans. Briefly: Antifungal activity against Candida albicans NCIM 3100 at 10 ug/ml. Conditions: read-out: IZ. Put shortly:
(§1)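 Serial dilution method on Sabouraud agar (peptone, D-glucose, agar; pH 5.7) seeded with a saline spore suspension made from a loopful of each strain. Plates were dried for 1 h at incubator temperature. Test solutions in DMSO went into punched wells, with a DMSO control. Incubation was at 37 °C for 3–4 days. Zone of inhibition and MIC were read against ciclopiroxolamine as standard.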

Experiment [2] concerns Aspergillus flavus. In words: Antifungal activity against Aspergillus flavus NCIM 524 by dilution method. Put shortly:
as §1

Experiment [3] has as its system Aspergillus flavus. Briefly: Antifungal activity against Aspergillus flavus NCIM 524 at 10 ug/ml. Conditions: read-out: IZ. Put shortly:
as §1

Experiment [4] relates to Escherichia coli. Briefly: Antibacterial activity against Escherichia coli ATCC 25922. The procedure, abridged: (§2)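 Compound-loaded discs were placed on nutrient agar inoculated separately with fresh bacterial strains. Plates were incubated at 37 °C for 24 h with separate solvent and growth controls. Zone of inhibition and MIC were measured. Ciprofloxacin was the reference drug.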

The test system of experiment [5] is Klebsiella pneumoniae. Briefly: Antibacterial activity against Klebsiella pneumoniae. The procedure, abridged:
as §2

The subject of experiment [6] is Pseudomonas aeruginosa. Briefly: Antibacterial activity against Pseudomonas aeruginosa ATCC 27853. Put shortly: as §2
The subject of experiment [7] is Klebsiella pneumoniae. Briefly: Antibacterial activity against Klebsiella pneumoniae at 10 ug/ml. Conditions: read-out: IZ. The procedure, abridged: as §2
Experiment [8] has as its system Aspergillus fumigatus. Briefly: Antifungal activity against Aspergillus fumigatus NCIM 902 at 10 ug/ml. Conditions: read-out: IZ. The procedure, abridged:
as §1

Experiment [9] has as its system Staphylococcus aureus. In words: Antibacterial activity against Staphylococcus aureus ATCC 25923. The procedure, abridged: as §2
In experiment [10] the test system is Talaromyces marneffei. Briefly: Antifungal activity against Penicillium marneffei at 10 ug/ml. Conditions: read-out: IZ. Put shortly: as §1
For experiment [11], the system named is Staphylococcus aureus. Briefly: Antibacterial activity against Staphylococcus aureus ATCC 25923 at 10 ug/ml by disk diffusion method. Conditions: read-out: IZ. The procedure, abridged:
as §2

Experiment [12] has as its system Escherichia coli. Briefly: Antibacterial activity against Escherichia coli ATCC 25922 at 10 ug/ml. Conditions: read-out: IZ. The procedure, abridged: as §2
Experiment [13] has as its system Pseudomonas aeruginosa. In words: Antibacterial activity against Pseudomonas aeruginosa ATCC 27853 at 10 ug/ml. Conditions: read-out: IZ. The procedure, abridged:
as §2

Experiment [14] deals with Talaromyces marneffei. Briefly: Antifungal activity against Penicillium marneffei by dilution method. The procedure, abridged:
as §1

Experiment [15] relates to Aspergillus fumigatus. In words: Antifungal activity against Aspergillus fumigatus NCIM 902 by dilution method. The procedure, abridged: as §1
Experiment [16] concerns Candida albicans. Briefly: Antifungal activity against Candida albicans NCIM 3100 by dilution method. The procedure, abridged:
as §1

For orientation: MIC means the smallest concentration in the dilution series that meets the test's criterion for growth inhibition.

Values after ≈ are worked out from the molar mass of the structure shown.

Consider `CCOC(=O)C1=C(C)N=c2s/c(=C\c3ccc(O)c(OC)c3)c(=O)n2C1c1ccc(SC)cc1` (stereo not drawn), for which the zone of inhibition at 10 µg/mL with Candida albicans [1] was found to be 10 mm; with Aspergillus flavus [3] it was 11 mm; in the experiment with Klebsiella pneumoniae [7], 18 mm; in the experiment on Aspergillus fumigatus [8], 21 mm; in the experiment with Talaromyces marneffei [10], 19 mm; in the experiment with Staphylococcus aureus [11], 20 mm. The zone of inhibition at 10 µg/mL was determined as 18 mm in the experiment with Escherichia coli [12] and 23 mm with Pseudomonas aeruginosa [13]. Also, the MIC was 25 µg/mL (≈ 50.3 µM) against Aspergillus flavus [2]; 12.5 µg/mL (≈ 25.2 µM) in the experiment with Escherichia coli [4]; 12.5 µg/mL (≈ 25.2 µM) against Klebsiella pneumoniae [5]; 6 µg/mL (≈ 12.1 µM) in the experiment with Pseudomonas aeruginosa [6]; 12.5 µg/mL (≈ 25.2 µM) against Staphylococcus aureus [9]; 6 µg/mL (≈ 12.1 µM) against Talaromyces marneffei [14]. In addition, the MIC in the experiment with Aspergillus fumigatus [15] worked out at 6 µg/mL (≈ 12.1 µM); against Candida albicans [16], 12.5 µg/mL (≈ 25.2 µM).

Take `CCOC(=O)C1=C(C)N=c2s/c(=C\c3ccc(OC)cc3)c(=O)n2C1c1ccc(SC)cc1` (stereo not drawn): the zone of inhibition at 10 µg/mL was found to be 20 mm in the experiment on Candida albicans [1]; 17 mm in the experiment with Aspergillus flavus [3]; 21 mm in the experiment on Klebsiella pneumoniae [7]; 21 mm with Aspergillus fumigatus [8]; 12 mm with Talaromyces marneffei [10]; 12 mm in the experiment on Staphylococcus aureus [11]. The zone of inhibition at 10 µg/mL amounted to 10 mm in the experiment with Escherichia coli [12] and 24 mm in the experiment on Pseudomonas aeruginosa [13]. In addition, the MIC in the experiment on Aspergillus flavus [2] was determined as 12.5 µg/mL (≈ 26 µM); against Escherichia coli [4] it was 25 µg/mL (≈ 52 µM); in the experiment with Klebsiella pneumoniae [5], 6 µg/mL (≈ 12.5 µM); against Pseudomonas aeruginosa [6], 6 µg/mL (≈ 12.5 µM); in the experiment with Staphylococcus aureus [9], 25 µg/mL (≈ 52 µM); against Talaromyces marneffei [14], 12.5 µg/mL (≈ 26 µM). Besides, the MIC in the experiment on Aspergillus fumigatus [15] and against Candida albicans [16] was 6 µg/mL (≈ 12.5 µM) each time.

Turning to `O=C(O)c1cn(C2CC2)c2cc(N3CCNCC3)c(F)cc2c1=O` [CIPROFLOXACIN], the MIC with Escherichia coli [4] amounted to 12.5 µg/mL (≈ 37.7 µM); in the experiment on Klebsiella pneumoniae [5], 6 µg/mL (≈ 18.1 µM); against Pseudomonas aeruginosa [6] it was 6 µg/mL (≈ 18.1 µM); in the experiment on Staphylococcus aureus [9] it was 12.5 µg/mL (≈ 37.7 µM). Further, the zone of inhibition at 10 µg/mL in the experiment with Klebsiella pneumoniae [7] came out at 20 mm; in the experiment on Staphylococcus aureus [11], 19 mm; in the experiment with Escherichia coli [12], 18 mm; in the experiment on Pseudomonas aeruginosa [13] it was 25 mm.

For `CCOC(=O)C1=C(C)N=c2s/c(=C\c3ccc(-c4ccc(Cl)cc4Cl)o3)c(=O)n2C1c1ccc(SC)cc1` (stereo not drawn), the zone of inhibition at 10 µg/mL in the experiment with Candida albicans [1] turned out to be 20 mm; with Aspergillus flavus [3] it was 18 mm; with Klebsiella pneumoniae [7] it was 20 mm; with Aspergillus fumigatus [8], 10 mm; in the experiment with Talaromyces marneffei [10], 18 mm; in the experiment on Staphylococcus aureus [11], 19 mm. The zone of inhibition at 10 µg/mL turned out to be 11 mm in the experiment with Escherichia coli [12] and 23 mm with Pseudomonas aeruginosa [13]. For the same compound, the minimal inhibitory concentration (MIC) came to 12.5 µg/mL (≈ 21.3 µM) in the experiment on Aspergillus flavus [2]; 25 µg/mL (≈ 42.7 µM) against Escherichia coli [4]; 6 µg/mL (≈ 10.2 µM) with Klebsiella pneumoniae [5]; 6 µg/mL (≈ 10.2 µM) in the experiment on Pseudomonas aeruginosa [6]; 12.5 µg/mL (≈ 21.3 µM) against Staphylococcus aureus [9]; 6 µg/mL (≈ 10.2 µM) with Talaromyces marneffei [14]. For the same compound, the MIC was determined as 12.5 µg/mL (≈ 21.3 µM) in the experiment with Aspergillus fumigatus [15] and 6 µg/mL (≈ 10.2 µM) with Candida albicans [16].

In the case of `CCOC(=O)C1=C(C)N=c2s/c(=C\c3ccc(-c4ccc(Cl)cc4)o3)c(=O)n2C1c1ccc(SC)cc1` (stereo not drawn), the zone of inhibition at 10 µg/mL in the experiment with Candida albicans [1] worked out at 19 mm; with Aspergillus flavus [3] it was 17 mm; with Klebsiella pneumoniae [7] it was 12 mm; with Aspergillus fumigatus [8] it was 10 mm; with Talaromyces marneffei [10], 11 mm; with Staphylococcus aureus [11] it was 12 mm. Further, the zone of inhibition at 10 µg/mL in the experiment with Escherichia coli [12] and in the experiment with Pseudomonas aeruginosa [13] was 10 mm throughout. Besides, the MIC came out at 12.5 µg/mL (≈ 22.7 µM) with Aspergillus flavus [2]; 25 µg/mL (≈ 45.4 µM) with Escherichia coli [4]; 12.5 µg/mL (≈ 22.7 µM) in the experiment on Klebsiella pneumoniae [5]; 12.5 µg/mL (≈ 22.7 µM) in the experiment with Pseudomonas aeruginosa [6]; 25 µg/mL (≈ 45.4 µM) against Staphylococcus aureus [9]; 12.5 µg/mL (≈ 22.7 µM) against Talaromyces marneffei [14]. Besides, the values for the minimum inhibitory concentration (MIC) in the experiment with Aspergillus fumigatus [15] and in the experiment with Candida albicans [16] were 12.5 µg/mL (≈ 22.7 µM) and 6 µg/mL (≈ 10.9 µM), respectively.

Regarding `CCOC(=O)C1=C(C)N=c2s/c(=C\c3ccc(-c4ccc(Br)cc4)o3)c(=O)n2C1c1ccc(SC)cc1` (stereo not drawn), the zone of inhibition at 10 µg/mL in the experiment on Candida albicans [1] came out at 19 mm; in the experiment on Aspergillus flavus [3] it was 18 mm; in the experiment on Klebsiella pneumoniae [7], 20 mm; in the experiment with Aspergillus fumigatus [8], 12 mm; in the experiment with Talaromyces marneffei [10] it was 20 mm; with Staphylococcus aureus [11], 18 mm. Further, the zone of inhibition at 10 µg/mL in the experiment with Escherichia coli [12] stood at 18 mm; in the experiment on Pseudomonas aeruginosa [13], 23 mm. In addition, the minimum inhibitory concentration (MIC) in the experiment on Aspergillus flavus [2] worked out at 12.5 µg/mL (≈ 21 µM); against Escherichia coli [4] it was 12.5 µg/mL (≈ 21 µM); against Klebsiella pneumoniae [5], 6 µg/mL (≈ 10.1 µM); in the experiment on Pseudomonas aeruginosa [6] it was 6 µg/mL (≈ 10.1 µM); in the experiment on Staphylococcus aureus [9], 12.5 µg/mL (≈ 21 µM); in the experiment on Talaromyces marneffei [14], 6 µg/mL (≈ 10.1 µM). In addition, the MIC with Aspergillus fumigatus [15] came out at 12.5 µg/mL (≈ 21 µM); against Candida albicans [16], 6 µg/mL (≈ 10.1 µM).
